# Measured values of several laboratories.
# Each line is one published result; the experiments were not run side by side.
# Target: Focal adhesion kinase 1 (PTK2, Homo sapiens, UniProt Q05397)
SMILES,test,setting,remaining binding [%]
O=C1CCc2cc(Nc3cc(OC4CCOCC4)c([N+](=O)[O-])cc3Cl)ccc2N1,"cell-free assay, competition with immobilised ligand",1 µM,100
O=C(c1ccc(Nc2ncc(Cl)c(-c3ccc(Cl)s3)n2)cc1)N1CCC(N2CCCC2)CC1,"binding, competition with immobilised ligand",1 µM,41
O=C(NS(=O)(=O)c1ccc(NCC2CCOCC2)c([N+](=O)[O-])c1)c1ccc(N2CCN(Cc3ccc(C(F)(F)F)cc3-c3ccc(Cl)cc3)CC2)cc1Oc1cnc2[nH]ccc2c1,"cell-free assay, competition with immobilised ligand",1 µM,100
c1cnn2ncc(-c3ccnc(N4CCC45COC5)n3)c2c1,binding,1 µM,99
CC(C)(C)c1ccc(-c2nc(CBr)nn2-c2cccc(O)c2)cc1,"cell-free assay, competition with immobilised ligand",10 µM,88
O=C(NCC1CCOCC1)c1n[nH]cc1NC(=O)c1c(F)cccc1F,"binding, competition with immobilised ligand",1 µM,100
O=C(NCCCN1CCOCC1)c1ccc(Nc2ncc(Cl)c(-c3ccc(Cl)s3)n2)cc1,"binding, competition with immobilised ligand",1 µM,8.1
CCS(=O)(=O)c1cc2cc(C[C@@](O)(CC(C)(C)c3ccc(F)cc3C(N)=O)C(F)(F)F)[nH]c2cn1,"cell-free assay, competition with immobilised ligand",1 µM,100
C[C@@H]1CN(c2ccc3ncc(-c4ccc5[nH]nc(C6CC6)c5c4)n3n2)C[C@H](C)O1,"binding, competition with immobilised ligand",50 nM,98
CNC(=O)Nc1ccc2c(c1)[C@@]1(CC2)OC(=O)N(CC(=O)N(Cc2ccc(F)cc2)[C@@H](C)C(F)(F)F)C1=O,"cell-free assay, competition with immobilised ligand",1 µM,100
c1cncc(-c2cccc(Nc3nccc(NC4CCCCC4)n3)c2)c1,"binding, competition with immobilised ligand",10 µM,67
CN(CCCC(F)(F)F)c1nccc(-c2cnn3ncccc23)n1,binding,1 µM,100
COc1cnc(Nc2cccc(S(N)(=O)=O)c2)nc1N1CCN(c2ccccc2)C(=O)C1,"binding, competition with immobilised ligand",1 µM,99
CN(C)c1nccc(-c2cnn3ncccc23)n1,binding,1 µM,79
Cc1cnc(Nc2ccc(C(=O)N3CCC(N4CCCC4)CC3)cc2)nc1-c1cc2ccccc2s1,"binding, competition with immobilised ligand",1 µM,100
CCN1CCN(Cc2ccc(C(=O)Nc3ccc(C)c(Oc4ccc5c(c4)CC(=O)N5)c3)cc2C(F)(F)F)CC1,"binding, competition with immobilised ligand",1 µM,77
CC(=O)C1=C(C)N(c2cccc(C(F)(F)F)c2)C(=O)N[C@@H]1c1ccc(C#N)nc1,"cell-free assay, competition with immobilised ligand",1 µM,100
C[C@H]1CCN(c2nccc(-c3cnn4ncccc34)n2)C1,binding,1 µM,100
c1ccc(N2CCN(Cc3nc4ccccc4[nH]3)CC2)nc1,"binding, competition with immobilised ligand",1 µM,86
C[C@@H](c1ccc(-n2cnc3c(N)ncnc32)cc1)N1CCc2nn(C)c(Cc3ccccc3)c2C1=O,"binding, competition with immobilised ligand",0.1 µM,87
O=C(NCc1ncc(C(F)(F)F)cc1Cl)c1ccc2c(c1)C1(CCS(=O)(=O)CC1)[C@@H](C1CC1)N2S(=O)(=O)c1ccc(F)cc1,"cell-free assay, competition with immobilised ligand",1 µM,95
COc1cnc(Nc2cccc(S(N)(=O)=O)c2)nc1N1CCN(c2ccccc2)CC1,"binding, competition with immobilised ligand",1 µM,100
